Assay [1] addresses T1, Melatonin receptor type 1B (Homo sapiens, UniProt P49286).
T1 sequence (P49286 whole entry): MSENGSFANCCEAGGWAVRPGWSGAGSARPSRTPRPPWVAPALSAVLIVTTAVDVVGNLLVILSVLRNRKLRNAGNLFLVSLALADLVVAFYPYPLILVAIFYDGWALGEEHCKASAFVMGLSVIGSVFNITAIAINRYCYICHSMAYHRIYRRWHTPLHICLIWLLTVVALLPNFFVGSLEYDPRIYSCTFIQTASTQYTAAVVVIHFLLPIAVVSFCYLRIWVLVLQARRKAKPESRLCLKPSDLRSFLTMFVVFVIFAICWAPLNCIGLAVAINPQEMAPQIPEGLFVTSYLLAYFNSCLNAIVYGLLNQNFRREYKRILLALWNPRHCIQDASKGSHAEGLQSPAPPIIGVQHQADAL
Nature of the assay: Displacement of 2-[125I]iodomelatonin from human MT2 receptor expressed in CHO cells. The assay is classed as cell-based.

Assay [2] addresses T2, Melatonin receptor type 1A (Homo sapiens, UniProt P48039). The assay is described as follows: Displacement of 2-[125I]iodomelatonin from human MT1 receptor expressed in CHO cells. It counts as cell-based.
The species named for a further assay is Homo sapiens. The assay is described as follows: Selectivity ratio of Ki for human MT1 receptor to Ki for human MT2 receptor. In outline: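 Whole-cell competition binding used lifted human MT1- or MT2-CHO cells with 80-100 pM 2-[125I]iodomelatonin and test compound (1 pM to 1 µM), 1 h at 25 °C, stopped with cold 50 mM Tris-HCl pH 7.4. Ki came from IC50 by Cheng-Prusoff, mean of three determinations. The ratio is Ki MT1 / Ki MT2.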

Assay [3] has as its target T3, Melatonin receptor type 1B (Homo sapiens) (UniProt P49286).
T3 sequence (whole entry): T1 sequence (P49286 whole entry)
Nature of the assay: Antagonist activity at human MT2 receptor expressed in CHO cells assessed as inhibition of forskolin-stimulated cAMP formation. It counts as functional, cell-based. In outline: (§1)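 In stable human MT1- or MT2-CHO cells replated in 24-well plates, cells were given 20 min at 37 °C in serum-free medium with 30 µM rolipram and 100 µM forskolin, plus a test compound concentration series within 10-14 to 10^-4 M. Rolipram alone gave basal and rolipram plus forskolin gave maximal accumulation. cAMP was read by EIA kit.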
(In general: cAMP levels reflect the balance of adenylyl cyclase and phosphodiesterase activity.)

For assay [4], the target named is T2, Melatonin receptor type 1A. Nature of the assay: Activity at low-affinity binding site of human MT1 receptor expressed in CHO cells assessed as increase in potency of melatonin to inhibit forskolin-induced cAMP accumulation at 10 to 100 nM. It counts as functional, cell-based.
The target in assay [5] is T2, Melatonin receptor type 1A. Nature of the assay: Antagonist activity at human MT1 receptor expressed in CHO cells assessed as inhibition of forskolin-stimulated cAMP formation. It counts as functional, cell-based. In outline:
as §1

Assay [6] concerns the target T2, Melatonin receptor type 1A. Nature of the assay: Activity at high-affinity binding site of human MT1 receptor expressed in CHO cells assessed as decrease in potency of melatonin to inhibit forskolin-induced cAMP accumulation at 10 to 100 nM.
In assay [7] the target is T3, Melatonin receptor type 1B (Homo sapiens). Nature of the assay: Activity at human MT2 receptor expressed in CHO cells assessed as increase in potency of melatonin to inhibit forskolin-induced cAMP accumulation at 10 nM. The assay is classed as functional, cell-based.
For assay [8] the target is unchanged. Nature of the assay: Activity at human MT2 receptor expressed in CHO cells assessed as increase in potency of melatonin to inhibit forskolin-induced cAMP accumulation at 100 nM. It counts as functional, cell-based.
The target is the same in assay [9]. The assay is described as follows: Activity at human MT2 receptor expressed in CHO cells assessed as inhibition of forskolin-stimulated cAMP formation at >10 nM. It counts as functional, cell-based. In outline: as §1

Calls of active or inactive are those of the source. No cut-off for these calls is given here.

T2 sequence (P48039 whole entry): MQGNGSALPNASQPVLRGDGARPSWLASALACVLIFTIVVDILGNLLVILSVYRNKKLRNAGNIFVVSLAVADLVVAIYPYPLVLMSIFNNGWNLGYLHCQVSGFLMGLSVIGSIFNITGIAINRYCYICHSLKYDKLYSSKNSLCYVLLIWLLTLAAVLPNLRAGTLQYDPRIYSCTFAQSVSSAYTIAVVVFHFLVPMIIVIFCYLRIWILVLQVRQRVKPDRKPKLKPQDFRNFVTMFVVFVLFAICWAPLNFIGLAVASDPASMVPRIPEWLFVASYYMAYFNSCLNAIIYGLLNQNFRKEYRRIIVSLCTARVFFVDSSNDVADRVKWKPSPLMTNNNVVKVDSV

`COc1ccc2[nH]c(CN3c4ccccc4CC3C)c(CCNC(C)=O)c2c1` (stereo not drawn): the Ki is 14 nM in assay [1] (read-out: Ki) and 148 nM in [2] (read-out: Ki). Further, the Ratio Ki in the assay filed under Homo sapiens was determined as 11.

Consider `CCCC(=O)NCCc1c(CN2c3ccccc3CC2C)[nH]c2ccc(OC)cc12` (stereo not drawn), for which the Ki in assay [1] (read-out: Ki) was determined as 8 nM; in [2] (read-out: Ki) it was 41 nM. The Ratio Ki in the assay listed under Homo sapiens came out at 5.

With `COc1ccc2[nH]c(CN3CCCC3)c(CCNC(C)=O)c2c1`, the Ki worked out at 25 nM in [1] (read-out: Ki) and 121 nM in [2] (read-out: Ki).

With `CCC(=O)NCCc1c(CN2CCc3ccccc32)[nH]c2ccc(OC)cc12`, the Ki was found to be 14.5 nM in assay [1] (read-out: Ki) and 38 nM in assay [2] (read-out: Ki).

On to `COc1ccc2[nH]c(CN3CCc4ccc(N)cc43)c(CCNC(C)=O)c2c1`, for which the Ki in assay [1] (read-out: Ki) came to 118 nM; in [2] (read-out: Ki), 108 nM.

As for `COc1ccc2c(c1)CC1Cn3c(c(CCNC(C)=O)c4cc(OC)ccc43)CN21` (stereo not drawn), the Ki in assay [2] (read-out: pKi (converted)) is 1780 nM.

Consider `COc1ccc2c(c1)c(CCNC(C)=O)c1n2CC2Cc3ccccc3N2C1` (stereo not drawn), for which the values for the Ki in assay [1] (read-out: pKi (converted)) and in assay [2] (read-out: pKi (converted)) were 60.3 nM and 302 nM, respectively.

On to `COc1ccc2[nH]c(CN3CCc4cc(Br)ccc43)c(CCNC(C)=O)c2c1`, for which the figures for the Ki in assay [1] (read-out: Ki) and in assay [2] (read-out: Ki) were 30 nM and 85 nM, respectively.

Take `COc1cccc(Cc2oc3ccc(OC)cc3c2CCNC(C)=O)c1`: the Ki in [1] (read-out: Ki) is 0.25 nM; in assay [2] (read-out: Ki), 27 nM.

`COc1ccc2c(c1)[C@@H](CCNC(=O)C1CCC1)C[C@@H](c1ccccc1)C2`: the values for the Ki in [1] (read-out: Ki) and in [2] (read-out: Ki) were 0.9 nM and 797 nM, respectively.

`CCC(=O)NC1Cc2ccccc2C(c2ccccc2)C1` (stereo not drawn): the Ki in assay [1] (read-out: Ki) was 0.46 nM; in assay [2] (read-out: Ki), 59 nM.

On to `COc1ccc2[nH]c(CN3CCc4ccccc43)c(CCNC(C)=O)c2c1`, for which the outcome in [3], in assay [4], in assay [5], in [6], in assay [7] and in assay [8] was Active. The Ki in assay [1] (read-out: Ki) was 1.1 nM; in assay [1] (read-out: pKi (converted)) it was 1.17 nM; in assay [2] (read-out: Ki) it was 101 nM; in [2] (read-out: pKi (converted)), 115 nM. Also, in the assay filed under Homo sapiens, the Ratio Ki is 91.

Regarding `COc1ccc2[nH]c(CN3CCc4cc(C)ccc43)c(CCNC(C)=O)c2c1`, the Ki was 15 nM in assay [1] (read-out: Ki) and 41 nM in assay [2] (read-out: Ki).

With `COc1ccc2[nH]c(CN3CCc4ccc([N+](=O)[O-])cc43)c(CCNC(C)=O)c2c1`, the Ki in assay [1] (read-out: Ki) was 26.5 nM; in assay [2] (read-out: Ki), 302 nM; in assay [2] (read-out: pKi (converted)), 309 nM.

With `CCC(=O)NCc1cc2c(OC)cccc2n1Cc1ccc(Cl)cc1`, the Ki in [1] (read-out: Ki) turned out to be 9 nM.

As for `COc1cccc(/C(=C/CNC(C)=O)c2ccccc2)c1`, the Ki came to 2.5 nM in assay [1] (read-out: Ki) and 230 nM in assay [2] (read-out: Ki).

Take `COc1ccc2c(c1)CCN2Cc1[nH]c2ccc(OC)cc2c1CCNC(C)=O`: the figures for the Ki in [1] (read-out: Ki) and in [2] (read-out: Ki) were 7.1 nM and 5.8 nM, respectively.

As for `COc1cccc(C(CCNC(C)=O)c2ccc3ccccc3c2)c1` (stereo not drawn), the values for the Ki in [1] (read-out: Ki) and in assay [2] (read-out: Ki) were 0.11 nM and 132 nM, respectively.

Consider `COc1ccc2[nH]c(CN3CCc4ccccc43)c(CCNC(=O)C3CCC3)c2c1`, for which the result in assay [5] and in assay [9] was Active. Also, the Ki in [1] (read-out: Ki) is 148 nM; in [1] (read-out: pKi (converted)), 0.001 nM; in [2] (read-out: Ki) it was 1400 nM.

Turning to `CCC(=O)NCC1Cc2ccccc2Cc2ccc(OC)cc21` (stereo not drawn), the Ki in assay [1] (read-out: Ki) turned out to be 0.16 nM; in [2] (read-out: Ki), 1.4 nM.
